Measured values gathered from unrelated publications.
Lines come from different studies, so protocols differ.
Target: Rho-associated protein kinase 2 (ROCK2, Homo sapiens, UniProt O75116)

| Compound | assay | conditions | measurement | value |
| --- | --- | --- | --- | --- |
| Cn1cncc1[C@@](O)(COc1ccc(C#N)cc1-c1ccc(OC(F)(F)F)cc1)c1ccc(C#N)cc1 | cell-free assay, competition with immobilised ligand | 1 µM | remaining binding | 100% |
| O=c1[nH]c2ccccc2n1C1CCN(Cc2ccc(-c3[nH]c4cc5ncnc5cc4nc3-c3ccccc3)cc2)CC1 | cell-free assay | 0.5 µM | remaining signal | 109% |
| Cn1cc(-c2cc(F)cc(N3CCn4c(cc5c4CCCC5)C3=O)c2CO)cc(Nc2ccc(N3CCN(C4COC4)CC3)cn2)c1=O | enzyme activity, inhibitor | 0.1 µM | inhibition | 1% |
| COc1cc(Nc2ncc(F)c(Nc3ccc4c(n3)NC(=O)C(C)(C)O4)n2)cc(OC)c1OC | binding | 10 µM | inhibition | 86% |
| C#Cc1n[nH]c2c(-c3cn(C(C)c4ccccn4)c(=O)[nH]c3=O)cc(F)cc12 (stereo not drawn) | enzyme activity, inhibitor | 1 µM | inhibition | 4.2% |
| Cn1cc(-c2cccc(N3CCc4c(sc5c4CC(C)(C)C5)C3=O)c2CO)cc(Nc2ccncn2)c1=O | enzyme activity, inhibitor | 1 µM | inhibition | 1% |
| Cc1nn(C)cc1-c1nc2c(N3CCN(Cc4ccc(Cl)cc4)CC3)c(Cl)cnc2[nH]1 | binding, competition with immobilised ligand | 1 µM | remaining binding | 35% |
| N#CC1(c2ccccn2)CCN(Cc2cc(C(=O)O)c(=O)n3ccccc23)CC1 | cell-free assay, competition with immobilised ligand | 1 µM | remaining binding | 85% |
| C#Cc1n[nH]c2c(-c3cn([C@@H](C)c4ccccc4)c(=O)[nH]c3=O)cc(F)cc12 | enzyme activity, inhibitor | 0.1 µM | inhibition | 3% |
| CC(C)(C)c1cc(C=C(C#N)C#N)cc(Br)c1O | enzyme activity, inhibitor | 0.5 µM | remaining activity | 95.6% |
| COc1ncccc1-c1cnn2ccc(N3CCN(C(=O)OC(C)C)CC3)nc12 | binding, competition with immobilised ligand | 1 µM | remaining binding | 86% |
| Nc1ncc(-c2nc(N3CCOCC3)nc(N3CCOCC3)n2)c(C(F)F)n1 | binding, competition with immobilised ligand | 10 µM | remaining binding | 100% |
